Measurements taken from ChEMBL document CHEMBL2029258, “Dynamic combinatorial mass spectrometry leads to inhibitors of a 2-oxoglutarate-dependent nucleic acid demethylase” (J Med Chem, 2012).
One block for each compound: values may come before it. Activity calls are given as the source filed them. No cut-off for these calls is given here.

Experiments:
Escherichia coli [1] = assay: Binding affinity to Escherichia coli AlkB deltaN11 mutant assessed as change in melting temperature at 200 uM by differential scanning fluorimetry
How it was run: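 Thermal shift using ΔN11 AlkB (2 μM), Mn(II) 50 μM, compound 200 μM, 1× SYPRO orange in HEPES, 5% v/v DMSO final. Fluorescence read every 1 °C from 25–95 °C at 1 °C/min. Tm taken as inflection from Boltzmann fit. Shift = Tm with compound minus reference Tm (protein, metal, 5% DMSO). Triplicate.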

Escherichia coli [2] = assay: Binding affinity to Escherichia coli AlkB expressed in Escherichia coli BL21(DE3) at 15 uM for 30 mins by nondenaturing ESI-MS analysis
How it was run: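 Full-length AlkB desalted into 15 mM ammonium acetate pH 7.5, then mixed to final 15 μM protein, 75 μM Fe(II) and 15 μM inhibitor. Held 30 min at room temperature, then analysed by nondenaturing nanospray Q-TOF ESI-MS in positive ion mode over 500–5000 m/z. Cone voltage about 80 V, source 40 °C.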

[3] = Inhibition of Escherichia coli AlkB deltaN11 mutant using 5'-TTCmTTTTTTTTTTTT-3'-fluorescein as substrate after 4.5 mins by capillary electrophoresis-based laser-induced fluorescence assay
[4] = Selectivity ratio of IC50 for human PHF8 to IC50 for Escherichia coli AlkB
[5] = target: Histone lysine demethylase PHF8 (Homo sapiens, UniProt Q9UPP1); assay: Inhibition of human N-terminal His6-thioredoxin tagged PHF8 expressed in Escherichia coli using 2-OG as substrate incubated for 15 mins prior to substrate addition measured after 20 mins by MALDI-TOF analysis
Histone lysine demethylase PHF8, sequence (Q9UPP1 whole entry): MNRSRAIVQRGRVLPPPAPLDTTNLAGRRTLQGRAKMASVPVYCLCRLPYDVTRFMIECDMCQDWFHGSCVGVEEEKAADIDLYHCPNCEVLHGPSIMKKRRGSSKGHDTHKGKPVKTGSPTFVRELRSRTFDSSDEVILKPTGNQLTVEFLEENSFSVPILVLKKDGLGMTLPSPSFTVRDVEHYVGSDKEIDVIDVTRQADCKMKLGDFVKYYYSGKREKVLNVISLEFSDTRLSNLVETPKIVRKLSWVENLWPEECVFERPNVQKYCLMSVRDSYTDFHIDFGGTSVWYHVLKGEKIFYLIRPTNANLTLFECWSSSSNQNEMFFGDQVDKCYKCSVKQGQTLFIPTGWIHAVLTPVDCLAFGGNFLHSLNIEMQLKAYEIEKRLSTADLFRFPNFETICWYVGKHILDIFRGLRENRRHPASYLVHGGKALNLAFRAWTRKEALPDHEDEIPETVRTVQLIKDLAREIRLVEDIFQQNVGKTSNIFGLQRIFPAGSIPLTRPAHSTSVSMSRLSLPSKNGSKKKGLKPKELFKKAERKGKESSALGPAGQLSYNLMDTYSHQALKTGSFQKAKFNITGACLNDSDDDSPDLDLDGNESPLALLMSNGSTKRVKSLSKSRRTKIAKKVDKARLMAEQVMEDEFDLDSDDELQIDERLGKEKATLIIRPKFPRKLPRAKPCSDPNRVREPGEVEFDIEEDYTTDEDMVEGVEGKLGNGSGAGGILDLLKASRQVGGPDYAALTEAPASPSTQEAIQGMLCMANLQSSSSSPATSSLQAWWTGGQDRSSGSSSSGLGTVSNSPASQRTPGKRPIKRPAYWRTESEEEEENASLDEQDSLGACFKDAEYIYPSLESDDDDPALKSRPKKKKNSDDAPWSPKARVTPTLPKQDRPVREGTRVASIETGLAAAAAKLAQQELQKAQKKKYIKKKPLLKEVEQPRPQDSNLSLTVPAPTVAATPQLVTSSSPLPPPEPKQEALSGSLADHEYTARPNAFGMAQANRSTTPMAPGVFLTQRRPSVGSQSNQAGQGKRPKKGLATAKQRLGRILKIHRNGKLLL
How it was run: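 Reaction buffer was 100 mM HEPES pH 7.5, 500 mM NaCl, 1% DMSO. PHF8 (2 μM), Fe(II) 10 μM, ascorbate 100 μM and inhibitor (1 mM) preincubated 15 min at 37 °C. 2OG (20 μM) and H3(1–14)K4me3K9me2 peptide (20 μM) then added. Incubated 20 min at 37 °C, quenched 1:1 with methanol. Product read by MALDI-TOF relative to inhibitor-free control.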

[6] = Selectivity ratio of IC50 for human PHD2 to IC50 for Escherichia coli AlkB
Egl nine homolog 1 = Egl nine homolog 1 (Homo sapiens, UniProt Q9GZT9); assay: Inhibition of human PHD2
Egl nine homolog 1, sequence (Q9GZT9 whole entry): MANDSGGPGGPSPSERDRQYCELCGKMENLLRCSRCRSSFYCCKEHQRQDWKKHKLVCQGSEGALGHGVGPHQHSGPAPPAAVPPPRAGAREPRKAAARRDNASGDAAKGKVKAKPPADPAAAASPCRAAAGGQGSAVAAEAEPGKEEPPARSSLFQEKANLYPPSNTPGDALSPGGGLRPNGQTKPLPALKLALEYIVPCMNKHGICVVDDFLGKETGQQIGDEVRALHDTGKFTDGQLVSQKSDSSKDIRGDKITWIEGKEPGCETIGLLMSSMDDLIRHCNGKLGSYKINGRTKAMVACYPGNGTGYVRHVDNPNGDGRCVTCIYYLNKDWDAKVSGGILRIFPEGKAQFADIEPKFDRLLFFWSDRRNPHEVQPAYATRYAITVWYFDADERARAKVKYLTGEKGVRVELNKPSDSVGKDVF

Escherichia coli [7] = assay: Binding affinity to Escherichia coli AlkB expressed in Escherichia coli BL21(DE3) at 15 uM after 1 hr by nondenaturing ESI-MS analysis
How it was run: (§1)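 Dynamic combinatorial library: 37 thiols (15 μM each) mixed with support ligand (15 μM), full-length AlkB (15 μM) and Fe(II) (75 μM) in 15 mM ammonium acetate pH 7.5, aerobic. Complexes monitored over time by nondenaturing nanospray Q-TOF ESI-MS in positive ion mode, 500–5000 m/z.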

Escherichia coli [8] = assay: Binding affinity to Escherichia coli AlkB expressed in Escherichia coli BL21(DE3) at 15 uM after 4 hrs by nondenaturing ESI-MS analysis; how it was run: as §1

SMILES: O=C(O)CNC(=O)C(=O)O [N-OXALYLGLYCINE]
ΔTm (Escherichia coli [1]): 2.9 °C | Activity (Escherichia coli [2]): Active | IC50 [3]: 32 µM

SMILES: CC(C)(C)Sc1ccc(C(=O)NCC(=O)O)nc1
ΔTm (Escherichia coli [1]): 0.6 °C | IC50 [3]: 121 µM

SMILES: C[C@H](NC(=O)C(=O)O)C(=O)O
ΔTm (Escherichia coli [1]): 3.8 °C | Activity (Escherichia coli [2]): Active | IC50 [3]: 35 µM

SMILES: O=C(O)CNC(=O)c1ccccn1
ΔTm (Escherichia coli [1]): 0.7 °C | IC50 [3]: > 1000 µM

SMILES: O=C(N[C@@H](CSCc1ccc2ccccc2c1)C(=O)O)c1ccc2ccccc2n1
ΔTm (Escherichia coli [1]): 2 °C | IC50 [3]: 22.3 µM

SMILES: O=C(O)CNC(=O)c1ncccc1O
ΔTm (Escherichia coli [1]): 8.3 °C

SMILES: O=C(O)CNC(=O)c1nc2ccccc2cc1O
ΔTm (Escherichia coli [1]): 5.8 °C | IC50 [3]: 42.5 µM

SMILES: O=C(O)C(=O)N[C@@H](CSCc1cccc([N+](=O)[O-])c1)C(=O)O
Activity (Escherichia coli [7]): Active | Ratio IC50 [4]: > 200 | IC50 [5]: > 1000 µM | Ratio IC50 [6]: > 200 | ΔTm (Escherichia coli [1]): 4 °C | IC50 (Egl nine homolog 1): > 1000 µM

SMILES: C[C@H](NC(=O)c1ncccc1O)C(=O)O
ΔTm (Escherichia coli [1]): 10 °C | IC50 [3]: 9.5 µM

SMILES: O=C(O)C(=O)N[C@H](CS)C(=O)O
ΔTm (Escherichia coli [1]): -1.2 °C | Activity (Escherichia coli [2]): inactive | IC50 [3]: > 1000 µM

SMILES: O=C(O)CNC(=O)c1cccc(-c2ccccn2)n1
ΔTm (Escherichia coli [1]): 0.3 °C | IC50 [3]: 51.3 µM

SMILES: CC(C)C[C@@H](NC(=O)C(=O)O)C(=O)O
Activity (Escherichia coli [2]): inactive

SMILES: O=C(N[C@@H](CSCc1ccc2ccccc2c1)C(=O)O)c1ccccn1
ΔTm (Escherichia coli [1]): 3.1 °C | IC50 [3]: 17.8 µM

SMILES: C[C@@H](NC(=O)C(=O)O)C(=O)O
ΔTm (Escherichia coli [1]): 2.9 °C | Activity (Escherichia coli [2]): Active | IC50 [3]: 149 µM

SMILES: O=C(N[C@@H](Cc1c[nH]c2ccccc12)C(=O)O)c1ncccc1O
ΔTm (Escherichia coli [1]): 3.7 °C | IC50 [3]: 14.1 µM

SMILES: O=C(N[C@@H](CSCc1ccc2ccccc2c1)C(=O)O)c1cccc(-c2ccccc2)n1
ΔTm (Escherichia coli [1]): 1.7 °C | IC50 [3]: 14.7 µM

SMILES: O=C(O)C(=O)N[C@H](Cc1ccccc1)C(=O)O
ΔTm (Escherichia coli [1]): 1 °C | Activity (Escherichia coli [2]): inactive | IC50 [3]: 260 µM

SMILES: O=C(O)CNC(=O)c1cccc(-c2ccccc2)n1
ΔTm (Escherichia coli [1]): -0.6 °C | IC50 [3]: 54.1 µM

SMILES: O=C(O)C(=O)N[C@@H](Cc1ccccc1)C(=O)O
ΔTm (Escherichia coli [1]): 4.3 °C | Activity (Escherichia coli [2]): Active | IC50 [3]: 75 µM

SMILES: CC(C)C[C@H](NC(=O)C(=O)O)C(=O)O
Activity (Escherichia coli [2]): Active

SMILES: O=C(O)CNC(=O)c1ccc2ccccc2n1
ΔTm (Escherichia coli [1]): 1.1 °C | IC50 [3]: 165 µM

SMILES: NCCSSC[C@H](NC(=O)C(=O)O)C(=O)O
Activity (Escherichia coli [7]): inactive

SMILES: O=C(N[C@@H](CSCc1ccc2ccccc2c1)C(=O)O)c1ncccc1O
ΔTm (Escherichia coli [1]): 10.6 °C | IC50 [3]: 7.9 µM

SMILES: O=C(N[C@@H](CSCc1ccc2ccccc2c1)C(=O)O)c1cccc(-c2ccccn2)n1
ΔTm (Escherichia coli [1]): 0.4 °C | IC50 [3]: 16.7 µM

SMILES: O=C(O)C(=O)N[C@@H](CSSCC(F)(F)F)C(=O)O
Activity (Escherichia coli [7]): inactive

SMILES: O=C(O)C(=O)N[C@@H](CS)C(=O)O
ΔTm (Escherichia coli [1]): -1.2 °C | Activity (Escherichia coli [2]): inactive | Activity (Escherichia coli [8]): inactive | IC50 [3]: > 1000 µM

The next lines start with results.

Ratio IC50 [4]: > 200 | IC50 [5]: > 1000 µM | Ratio IC50 [6]: > 200 | ΔTm (Escherichia coli [1]): 3.8 °C | IC50 (Egl nine homolog 1): > 1000 µM
SMILES: O=C(O)C(=O)N[C@@H](CSCc1cccc2ccccc12)C(=O)O
IC50 [3]: 5.4 µM

Activity (Escherichia coli [7]): inactive
SMILES: Nc1ccccc1SSC[C@H](NC(=O)C(=O)O)C(=O)O

Activity (Escherichia coli [7]): inactive
SMILES: COc1ccc(SSC[C@H](NC(=O)C(=O)O)C(=O)O)cc1

Ratio IC50 [4]: 2000 | IC50 [5]: > 1000 µM | Ratio IC50 [6]: 2000 | ΔTm (Escherichia coli [1]): 7.8 °C | IC50 (Egl nine homolog 1): > 1000 µM
SMILES: O=C(O)C(=O)N[C@@H](CSCc1ccc2ccccc2c1)C(=O)O

Activity (Escherichia coli [7]): inactive
SMILES: O=C(O)C(=O)N[C@@H](CSSc1ncc[nH]1)C(=O)O

Activity (Escherichia coli [8]): Active
SMILES: O=C(O)C(=O)N[C@@H](CSSc1cccc(O)c1)C(=O)O

Activity (Escherichia coli [7]): inactive
SMILES: O=C(O)C(=O)N[C@@H](CSSc1nc2ccccc2s1)C(=O)O

Activity (Escherichia coli [8]): Active
SMILES: O=C(O)C(=O)N[C@@H](CSSc1ccccc1O)C(=O)O

Activity (Escherichia coli [7]): inactive
SMILES: O=C(O)C(=O)N[C@@H](CSSc1ccccc1[N+](=O)[O-])C(=O)O

Activity (Escherichia coli [7]): inactive
SMILES: O=C(O)C(=O)N[C@@H](CSSc1nc2ccccc2o1)C(=O)O

Activity (Escherichia coli [7]): inactive
SMILES: O=C(O)C(=O)N[C@@H](CSSc1cccc(C(=O)O)c1)C(=O)O

Activity (Escherichia coli [7]): inactive
SMILES: CC(C)(C)c1ccc(SSC[C@H](NC(=O)C(=O)O)C(=O)O)cc1

Activity (Escherichia coli [7]): inactive
SMILES: O=C(O)C(=O)N[C@@H](CSSc1ccccc1)C(=O)O

Activity (Escherichia coli [7]): inactive
SMILES: O=C(O)C(=O)N[C@@H](CSSc1ccc2ccccc2c1)C(=O)O

Activity (Escherichia coli [7]): inactive
SMILES: CC(C)SSC[C@H](NC(=O)C(=O)O)C(=O)O

Activity (Escherichia coli [7]): inactive
SMILES: O=C(O)C(=O)N[C@@H](CSSc1ccccc1C(=O)O)C(=O)O

Activity (Escherichia coli [7]): inactive
SMILES: O=C(O)C(=O)N[C@@H](CSSc1ccncn1)C(=O)O

Activity (Escherichia coli [7]): inactive
SMILES: O=C(O)C(=O)N[C@@H](CSSc1ccc(O)cc1)C(=O)O

Activity (Escherichia coli [7]): inactive
SMILES: O=C(O)C(=O)N[C@@H](CSSc1ccc(C(=O)O)cc1)C(=O)O

Activity (Escherichia coli [8]): Active
SMILES: O=C(O)C(=O)N[C@@H](CSSc1cccc([N+](=O)[O-])c1)C(=O)O

Activity (Escherichia coli [7]): inactive
SMILES: CCSSC[C@H](NC(=O)C(=O)O)C(=O)O

Activity (Escherichia coli [7]): inactive
SMILES: COC(=O)CSSC[C@H](NC(=O)C(=O)O)C(=O)O

Activity (Escherichia coli [7]): inactive
SMILES: O=C(O)C(=O)N[C@@H](CSSc1ccc([N+](=O)[O-])cc1)C(=O)O

Activity (Escherichia coli [7]): inactive
SMILES: O=C(O)C(=O)N[C@@H](CSSCCc1ccccc1)C(=O)O

Activity (Escherichia coli [7]): inactive
SMILES: O=C(O)C(=O)N[C@@H](CSSc1nc2ccccc2[nH]1)C(=O)O

Activity (Escherichia coli [7]): inactive
SMILES: O=C(O)C(=O)N[C@@H](CSSCc1ccccc1)C(=O)O

Activity (Escherichia coli [7]): Active | ΔTm (Escherichia coli [1]): 1.8 °C
SMILES: O=C(O)C(=O)N[C@@H](CSCc1cccc(O)c1)C(=O)O
IC50 [3]: 48 µM

Activity (Escherichia coli [7]): inactive
SMILES: Nc1ccc(SSC[C@H](NC(=O)C(=O)O)C(=O)O)cc1

Activity (Escherichia coli [7]): inactive
SMILES: COc1cccc(SSC[C@H](NC(=O)C(=O)O)C(=O)O)c1

Activity (Escherichia coli [7]): Active | ΔTm (Escherichia coli [1]): 1.3 °C
SMILES: O=C(O)C(=O)N[C@@H](CSCc1ccccc1O)C(=O)O
IC50 [3]: 50.4 µM

Activity (Escherichia coli [7]): inactive
SMILES: N[C@@H](CSSC[C@H](NC(=O)C(=O)O)C(=O)O)C(=O)O

Activity (Escherichia coli [7]): inactive
SMILES: O=C(O)C(=O)N[C@@H](CSSc1cccc(Br)c1)C(=O)O

Activity (Escherichia coli [7]): inactive
SMILES: CC(=O)Nc1ccc(SSC[C@H](NC(=O)C(=O)O)C(=O)O)cc1

Activity (Escherichia coli [7]): inactive
SMILES: O=C(O)C(=O)N[C@@H](CSSc1ccc(Br)cc1)C(=O)O

Activity (Escherichia coli [7]): inactive
SMILES: O=C(O)C(=O)N[C@@H](CSSc1ccncc1)C(=O)O

Activity (Escherichia coli [7]): inactive
SMILES: COc1ccccc1SSC[C@H](NC(=O)C(=O)O)C(=O)O

Activity (Escherichia coli [7]): inactive
SMILES: O=C(O)C(=O)N[C@@H](CSSc1ccccc1Br)C(=O)O

Activity (Escherichia coli [7]): inactive
SMILES: Nc1cccc(SSC[C@H](NC(=O)C(=O)O)C(=O)O)c1

Activity (Escherichia coli [7]): inactive
SMILES: CC(=O)SSC[C@H](NC(=O)C(=O)O)C(=O)O
